Only some compounds are listed: those with a hit (about 2.2% of all), similar ones and a draw of the others.
FN deposit inh = inhibitors of fibronectin matrix deposition, primary screen, AH1F cells, Alexa488-fibronectin fluorescence, plate reader; AH1F fibroblasts, overnight; actives 0.086% (n = 350,000); inhibition, % at 12.6 µM;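 active means mean inhibition across replicates of 30% or more, regardless of how many single replicates reach that level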;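 further: positive control wells lacked labelled fibronectin entirely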
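Test system: AH1F fibroblast monolayer depositing Alexa488-labelled fibronectin into matrix. Input: 10000 cells per well. Technique: fluorescence, ex 485 nm, em 525 nm. Buffer or medium: DMEM plus 2% serum, read in PBS. Timing: 1 h cell adhesion before compound, then overnight fibronectin incubation. Compound: single dose, pinned. Read-out basis: inhibition from reduced deposited-fibronectin fluorescence.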
Ecoli rRNA inh = reduced GFP signal of wild-type E. coli, primary screen, bacterial rRNA inhibitor project, GFP/RFP fluorescence, OD600, single point | E. coli WT GFP vs humanized-ribosome RFP mutants, 24 h; stronger effect = lower value; DMSO median 0, no signal -100 | AID 720706, 2013 | actives 1.6% (n = 350,000) | GFP signal change (wild-type ribosome), % (concentration not given with the values);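 active means significant combined selectivity score with lowered wild-type GFP, culture density cut under 30%, mutant RFP and density less affected; inactive means any of these conditions unmet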
ERp5 inh = inhibitors of ERp5-driven insulin aggregation, primary screen, biochemical, turbidity, absorbance 650 nm, single point; inhibition, % at 9.99 µM; Protein disulfide-isomerase A6 (Homo sapiens), Q15084; AID 651711, 2012; 90 min; actives 0.05% (n = 350,000);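 active means mean replicate inhibition above about 25%, with every replicate also reaching it, limit read from the data, passing the limit was not always enough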
PvdQ acylase = P. aeruginosa PvdQ acylase inhibitors, primary screen, biochemical, fluorescence, plate reader and imaging, single point; PvdQ acylase [Pseudomonas aeruginosa LESB58]; actives 0.063% (n = 340,000); inhibition, % at 10 µM; purified PvdQ acylase; in the data active means inhibition above about 30%, passing the limit was not always enough;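 further: 0% = vehicle neutral wells and 100% = reference inhibitor wells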
Env fusion inh = inhibitors of HIV-1 Env-driven cell-cell fusion, primary screen, HeLa-JRFL effector, CEM21 target cells, luciferase; inhibition, % at 12.3 µM; actives 1.1% (n = 360,000); AID 651610, 2012;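 active means mean replicate inhibition score of at least 50 and every replicate individually at or above 50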;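 further: 0% = plate neutral controls and 100% = maraviroc near 300 nM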
PDI inh = inhibitors of human PDI, primary screen, biochemical, turbidity, single point, plate reader; Protein disulfide-isomerase (Homo sapiens), P07237; PDI insulin aggregation turbidity, A650, 90 min; inhibition, % at 10 µM; actives 0.052% (n = 350,000);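 active means mean inhibition across replicates of 30% or more, whatever share of single replicates reach that level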
Target sequence (P07237 whole entry, looked up): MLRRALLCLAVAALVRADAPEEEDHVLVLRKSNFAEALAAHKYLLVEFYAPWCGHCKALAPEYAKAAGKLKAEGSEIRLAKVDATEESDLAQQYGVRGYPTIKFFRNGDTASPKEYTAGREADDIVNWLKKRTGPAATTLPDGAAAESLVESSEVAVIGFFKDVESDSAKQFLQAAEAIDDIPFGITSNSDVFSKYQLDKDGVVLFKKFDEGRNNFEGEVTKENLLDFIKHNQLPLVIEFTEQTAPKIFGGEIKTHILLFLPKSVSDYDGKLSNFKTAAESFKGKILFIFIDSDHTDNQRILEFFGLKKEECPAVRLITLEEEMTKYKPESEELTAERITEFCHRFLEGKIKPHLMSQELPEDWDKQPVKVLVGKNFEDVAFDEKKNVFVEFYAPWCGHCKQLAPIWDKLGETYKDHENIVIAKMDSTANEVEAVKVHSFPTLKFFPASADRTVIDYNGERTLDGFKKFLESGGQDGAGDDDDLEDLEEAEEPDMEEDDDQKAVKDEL
An asterisk follows results filed as active; ? = inconclusive; / = no result given; [ ] = another dose, or the depositor's remark.

SMILES	FN deposit inh	Ecoli rRNA inh	ERp5 inh	PvdQ acylase	Env fusion inh	PDI inh
O=C(Nc1ccccc1)c1cccc(N2C(=O)C3C4C=CC(C5CC45)C3C2=O)c1 (configuration not stated)	-2	-13	3	-9	8	0
O=C(Nc1ccccc1)N1CCCCN2[C@H](CO)[C@@H](c3ccc(Br)cc3)[C@@H]2C1	/	-10	-3	/	/	/
CN(C)CC(=O)Nc1ccc2c(c1)[C@H]1C[C@@H](CC(=O)NC3CCCCC3)O[C@H](CO)[C@H]1O2	/	6	-12	/	-12[16.7 µM]	/
C[C@H]1CCCCO[C@@H](CN(C)Cc2ccc(C(F)(F)F)cc2)[C@@H](C)CN([C@@H](C)CO)C(=O)c2cc(NS(C)(=O)=O)ccc2O1	/	6	/	/	55*[16.7 µM]	/
CCN(C(=O)COC(=O)c1ccc([N+](=O)[O-])o1)c1cccc2ccccc12	9	-19*	1	7	/	-9
O=C(NCc1cccnc1)Nc1ccc(Br)cc1Cl	/	-20	-2	-22	56*	-6
COc1ccccc1/C=C1\SC(N2CCC(C)CC2)=NC1=O	-4	-26	2	10	-25	1
CC1SCC(NC(=O)c2cccc(Cl)c2)CS1 (configuration not stated)	5	-11	-3	?	-17	-1
Cc1oc2c(Cl)c(Cl)c(O)c(CN(C)C)c2c1C(=O)c1ccc(Cl)cc1	-4	-35	-4	-9	64*	12
CC(=O)Nc1ccc(NS(=O)(=O)c2cc([N+](=O)[O-])ccc2C)cc1	9	8	5	-5	13	4
C[C@@H]1CN([C@@H](C)CO)C(=O)c2cc(/C=C/c3ccccc3)cnc2O[C@H]1CN(C)C(=O)C1CC1	-7	-2	/	/	-42[16.7 µM]	/
CC(CNC(=O)CN1C(=O)CCSc2ccccc21)c1ccccc1 (configuration not stated)	7	-2	2	-11	10	-3
COc1cc(OC)cc(-c2c(-c3cccs3)c3cc(-c4ccc5c(c4)OCCO5)ccc3n2C)c1	20	5	-3	-18	-5	-12
C[C@H](CO)N1C[C@H](C)[C@@H](CN(C)Cc2ccc(C(=O)Nc3ccccc3N)cc2)Oc2c(NC(=O)c3nc4ccccc4s3)cccc2C1=O	2	-8	0	/	/	/
COc1ccc(/C=C/C(=O)Nc2ccccc2C(=O)N2CCCC2)cc1	-16	/	/	-12	-179	7
Cc1ccc(C)c(OCCC(=O)Nc2cccc(S(=O)(=O)NC3=NCCCCC3)c2)c1	-3	-22*	1	4	10	-4
C/C=C/c1ccc([C@@H]2[C@H](CO)N(CCC(F)(F)F)C23CN(C(=O)CN(C)C)C3)cc1	/	5	-1	/	/	/
O=S(=O)(Nc1cccc(Br)c1)c1cccc2nsnc12	-3	-33*	5	16	-7	6
Cc1c(C(=O)Nc2nccs2)sc2nc(-c3cccs3)cc(C(F)(F)F)c12	7	/	/	13	57*	-1
Cc1ccc(S(=O)(=O)Nc2ccc3c(c2)C(=O)N([C@H](C)CO)C[C@H](C)[C@@H](CN(C)C(=O)Nc2ccc(C(F)(F)F)cc2)OCCCC[C@H](C)O3)cc1	-6	1	2	/	8[16.7 µM]	/
Cc1ccc(S(=O)(=O)NCCC(C)C)cc1[N+](=O)[O-]	-13	6	-5	53*	13	16
C[C@@H]1CN([C@@H](C)CO)C(=O)c2cccc(NC(=O)Nc3ccc(C(F)(F)F)cc3)c2O[C@H]1CN(C)Cc1ccc(C(F)(F)F)cc1	/	6	1	/	76*[16.7 µM]	/
O=C(CN(Cc1ccccc1F)S(=O)(=O)c1ccc(Cl)cc1)NCCC1=CCCCC1	5	/	/	-16	69*	10
CC(=O)N1[C@@H]2c3ccc(-c4ccccc4)c(=O)n3C[C@H]1[C@H](CO)[C@H]2C(=O)NCCCN1CCOCC1	/	3	9	/	/	/
CCCCC(=O)NC(=S)Nc1cccc(NC(=O)c2ccccc2)c1	/	-19*	6	19	-15	-3
SMILES	FN deposit inh	Ecoli rRNA inh	ERp5 inh	PvdQ acylase	Env fusion inh	PDI inh
Cc1nc2c(o1)C(=O)c1ccccc1C2=Nc1ccccc1	-1	2	0	6	79*	1
CCOC(=O)c1c(CSc2ccc(CC)cc2)oc2ccc(O)c(CN(C)C)c12	5	-53	-1	-7	56*	18
C[C@H](CO)N1C[C@H](C)[C@H](CN(C)Cc2ccc(C(F)(F)F)cc2)OCCCC[C@H](C)Oc2ccc(NC(=O)NC3CCCCC3)cc2C1=O	/	-1	-5	/	72*[16.7 µM]	/
COc1ccc(-c2csc(CCn3nc(C)cc3C)n2)cc1	-1	-21*	-3	-5	-6	-3
O=C(CN1CCOCC1)N[C@@H]1CC[C@@H](CCNC(=O)C2CCC2)O[C@@H]1CO	-8	0	-2	/	-9[16.7 µM]	/
C[C@@H](NC(=O)C[C@@H]1CC[C@H]2[C@@H](COC[C@@H](O)CN2Cc2cc(F)ccc2F)O1)c1ccccc1	1	-1	0	/	15[16.7 µM]	/
COc1ccc(-c2cc(C(F)(F)F)nc(SCc3cccc(C(=O)O)c3)n2)cc1	/	-43*	-10	-9	/	2
C[C@@H]1CN([C@@H](C)CO)C(=O)c2cccc(NS(=O)(=O)c3ccc(Cl)cc3)c2O[C@H]1CN(C)C(=O)Nc1ccccc1	/	-2	-3	/	/	/
CC1=C(C(=O)N(C)C)CC(CC(=O)NCc2cccc3ccccc23)C(=O)N1CCC1=CCCCC1 (configuration not stated)	-1	-27*	6	/	-1	22
O=C(O)CCCC(=O)NCc1c(Cl)cccc1Sc1ccc(Cl)cc1	7	/	4	-18	-2	1

Assay outcomes (PubChem BioAssay)
